# Values joined by “and” are separate entries in the source; they are usually repeats but may differ in a detail not shown here. Equal entries are not always repeated.
# Key:
# Assay type in all cases: toxicity, cell-based
# [1] = tested on: HEK-293T; assay: Incucyte cell viability with HEK293T; conditions: human, 10 µM, compound concentration 10 uM; also: filed as whole numbers so only -1 and 0 and 1 occur
# [2] = tested on: HEK-293T; assay: Multiplex assay against HEK293T; conditions: human, 10 µM, compound concentration 10 uM;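 as to Population Tubulin-Different-Phenotype (%): share of the cells with healthy nuclei that show this phenotype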
# Outline: (§1)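 Phenotypes for tubulin, mitochondrial mass and membrane permeability are expressed as per cents of healthy-nucleus cells. Cells were stained live at seeding with Hoechst33342, BioTracker Green Microtubule Cytoskeleton Dye, MitoTracker Red and Annexin V Alexa Fluor 680, then imaged after compound addition on a CQ1 microscope at 37°C and 5% CO2. Machine-learning gating in CellPathfinder separated Hoechst high-intensity objects from normal cells, divided normal cells by nuclear state (healthy, pyknosed, fragmented) and divided pyknosed cells into mitotic or apoptotic.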
# [3] = tested on: Fibroblast; assay: Multiplex assay against human fibroblast; conditions: 10 µM, compound concentration 10 uM; outline: as §1
# [4] = tested on: U2OS; assay: Incucyte cell viability with U2OS; conditions: human, 10 µM, compound concentration 10 uM; also: filed as whole numbers so only -1 and 0 and 1 occur
# [5] = tested on: U2OS; assay: Multiplex assay against U2OS; conditions: human, 10 µM, compound concentration 10 uM; outline: as §1
# [6] = tested on: Fibroblast; assay: Incucyte cell viability with human fibroblast; conditions: 10 µM, compound concentration 10 uM; also: filed as whole numbers so only -1 and 0 and 1 occur
# [7] = 6 h, replicate number 1, timepoint 6 hours
# [8] = 12 h, replicate number 1, timepoint 12 hours
# [9] = 18 h, replicate number 1, timepoint 18 hours
# [10] = 24 h, replicate number 1, timepoint 24 hours
structure (smiles),measurement,setting,value
C1=N/C2=N/c3ccc(OCCN4CCCC4)c(c3)COC/C=C\COCc3cccc(c3)C(=C1)N2,Growth Rate,[1]; [7],0
same,Growth Rate,[1]; [8],0
same,Growth Rate,[1]; [9],0
same,Growth Rate,[1]; [10],0
same,Population Fragmented Nuclei (%),"[2]; 12 h, replicate 1",34% and 21% and 25%
same,Population Hoechst High Intensity Objects (%),"[2]; 12 h, replicate 1",26% and 14% and 21%
same,Population Membrane Permeable-Phenotype (%),"[2]; 12 h, replicate 1",14% and 13% and 0%
same,Population Normal (%),"[2]; 12 h, replicate 1",73% and 85% and 78%
same,Population Pyknosed Nuclei (%),"[2]; 12 h, replicate 1",52% and 47% and 73%
same,Total Cell Count,"[2]; 12 h, replicate 1",695 and 596 and 237
same,Population Membrane Permeable-Phenotype (%),"[2]; 12 h, replicate 2",4% and 5%
same,Population Mitochondria Different-Phenotype (%),"[2]; 12 h, replicate 2",89% and 81% and 50%
same,Population Normal (%),"[2]; 12 h, replicate 2",77% and 79% and 94%
same,Population Pyknosed Nuclei (%),"[2]; 12 h, replicate 2",54% and 88% and 38%
same,Population Tubulin-Different-Phenotype (%),"[2]; 12 h, replicate 2",82% and 72% and 94%
same,Population Apoptotic (%),"[2]; 24 h, replicate 1",87% and 58% and 29%
same,Population Fragmented Nuclei (%),"[2]; 24 h, replicate 1",30% and 38% and 21%
same,Population Hoechst High Intensity Objects (%),"[2]; 24 h, replicate 1",20% and 21% and 14%
same,Population Membrane Permeable-Phenotype (%),"[2]; 24 h, replicate 1",0% and 19% and 7%
same,Population Normal (%),"[2]; 24 h, replicate 1",79% and 78% and 85%
same,Population Pyknosed Nuclei (%),"[2]; 24 h, replicate 1",69% and 45% and 44%
same,Total Cell Count,"[2]; 24 h, replicate 1",253 and 698 and 607
same,Population Hoechst High Intensity Objects (%),"[2]; 24 h, replicate 2",19% and 13% and 7%
same,Population Mitochondria Different-Phenotype (%),"[2]; 24 h, replicate 2",69% and 78% and 54%
same,Population Normal (%),"[2]; 24 h, replicate 2",80% and 86% and 92%
same,Population Pyknosed Nuclei (%),"[2]; 24 h, replicate 2",79% and 55% and 35%
same,Population Tubulin-Different-Phenotype (%),"[2]; 24 h, replicate 2",100% and 87% and 94%
same,Population Apoptotic (%),"[2]; 48 h, replicate 1",87%
same,Population Fragmented Nuclei (%),"[2]; 48 h, replicate 1",37%
same,Population Healthy Nuclei (%),"[2]; 48 h, replicate 1",0%
same,Population Hoechst High Intensity Objects (%),"[2]; 48 h, replicate 1",26%
same,Population Membrane Permeable-Phenotype (%),"[2]; 48 h, replicate 1",0%
same,Population Mitochondria Different-Phenotype (%),"[2]; 48 h, replicate 1",0%
same,Population Mitotic Cells (%),"[2]; 48 h, replicate 1",12%
same,Population Normal (%),"[2]; 48 h, replicate 1",73%
same,Population Pyknosed Nuclei (%),"[2]; 48 h, replicate 1",62%
same,Population Tubulin-Different-Phenotype (%),"[2]; 48 h, replicate 1",0%
same,Total Cell Count,"[2]; 48 h, replicate 1",253
same,Population Fragmented Nuclei (%),"[2]; 48 h, replicate 2",17%
same,Population Healthy Nuclei (%),"[2]; 48 h, replicate 2",18%
same,Population Hoechst High Intensity Objects (%),"[2]; 48 h, replicate 2",15%
same,Population Membrane Permeable-Phenotype (%),"[2]; 48 h, replicate 2",3%
same,Population Mitochondria Different-Phenotype (%),"[2]; 48 h, replicate 2",81%
same,Population Normal (%),"[2]; 48 h, replicate 2",84%
same,Population Pyknosed Nuclei (%),"[2]; 48 h, replicate 2",64%
same,Population Tubulin-Different-Phenotype (%),"[2]; 48 h, replicate 2",96%
same,Total Cell Count,"[2]; 48 h, replicate 2",212
same,Population Apoptotic (%),"[3]; 12 h, replicate 1",82% and 50% and 69%
same,Population Fragmented Nuclei (%),"[3]; 12 h, replicate 1",23% and 19% and 32%
same,Population Hoechst High Intensity Objects (%),"[3]; 12 h, replicate 1",13% and 8% and 12%
same,Population Membrane Permeable-Phenotype (%),"[3]; 12 h, replicate 1",0% and 2% and 3%
same,Population Mitotic Cells (%),"[3]; 12 h, replicate 1",17% and 49% and 30%
same,Population Normal (%),"[3]; 12 h, replicate 1",86% and 91% and 87%
same,Population Apoptotic (%),"[3]; 12 h, replicate 2",68% and 44% and 90%
same,Population Fragmented Nuclei (%),"[3]; 12 h, replicate 2",66% and 46% and 29%
same,Population Normal (%),"[3]; 12 h, replicate 2",60% and 68% and 89%
same,Population Pyknosed Nuclei (%),"[3]; 12 h, replicate 2",24% and 18% and 53%
same,Total Cell Count,"[3]; 12 h, replicate 2",108 and 72 and 71
same,Population Apoptotic (%),"[3]; 24 h, replicate 1",82% and 61% and 58%
same,Population Fragmented Nuclei (%),"[3]; 24 h, replicate 1",35% and 32% and 34%
same,Population Hoechst High Intensity Objects (%),"[3]; 24 h, replicate 1",15% and 6% and 13%
same,Population Mitotic Cells (%),"[3]; 24 h, replicate 1",17% and 38% and 41%
same,Population Normal (%),"[3]; 24 h, replicate 1",84% and 93% and 86%
same,Population Tubulin-Different-Phenotype (%),"[3]; 24 h, replicate 1",54% and 82%
same,Population Apoptotic (%),"[3]; 24 h, replicate 2",92% and 57% and 96%
same,Population Hoechst High Intensity Objects (%),"[3]; 24 h, replicate 2",37% and 28% and 32%
same,Population Normal (%),"[3]; 24 h, replicate 2",62% and 71% and 67%
same,Total Cell Count,"[3]; 24 h, replicate 2",98 and 77 and 69
same,Population Apoptotic (%),"[3]; 48 h, replicate 1",87%
same,Population Fragmented Nuclei (%),"[3]; 48 h, replicate 1",50%
same,Population Healthy Nuclei (%),"[3]; 48 h, replicate 1",24%
same,Population Hoechst High Intensity Objects (%),"[3]; 48 h, replicate 1",20%
same,Population Membrane Permeable-Phenotype (%),"[3]; 48 h, replicate 1",25%
same,Population Mitochondria Different-Phenotype (%),"[3]; 48 h, replicate 1",31%
same,Population Mitotic Cells (%),"[3]; 48 h, replicate 1",12%
same,Population Normal (%),"[3]; 48 h, replicate 1",79%
same,Population Pyknosed Nuclei (%),"[3]; 48 h, replicate 1",24%
same,Population Tubulin-Different-Phenotype (%),"[3]; 48 h, replicate 1",50%
same,Total Cell Count,"[3]; 48 h, replicate 1",82
same,Population Apoptotic (%),"[3]; 48 h, replicate 2",94%
same,Population Fragmented Nuclei (%),"[3]; 48 h, replicate 2",68%
same,Population Healthy Nuclei (%),"[3]; 48 h, replicate 2",5%
same,Population Hoechst High Intensity Objects (%),"[3]; 48 h, replicate 2",14%
same,Population Membrane Permeable-Phenotype (%),"[3]; 48 h, replicate 2",0%
same,Population Mitochondria Different-Phenotype (%),"[3]; 48 h, replicate 2",100%
same,Population Mitotic Cells (%),"[3]; 48 h, replicate 2",5%
same,Population Normal (%),"[3]; 48 h, replicate 2",85%
same,Population Pyknosed Nuclei (%),"[3]; 48 h, replicate 2",25%
same,Population Tubulin-Different-Phenotype (%),"[3]; 48 h, replicate 2",75%
same,Total Cell Count,"[3]; 48 h, replicate 2",78
same,Growth Rate,"[4]; 0 h, replicate number 1, timepoint 0 hours",0
same,Growth Rate,[4]; [7],0
same,Growth Rate,[4]; [8],0
same,Growth Rate,[4]; [9],0
same,Growth Rate,[4]; [10],0
same,Population Apoptotic (%),"[5]; 12 h, replicate 1",87% and 88% and 55%
same,Population Fragmented Nuclei (%),"[5]; 12 h, replicate 1",35% and 19% and 20%
same,Population Hoechst High Intensity Objects (%),"[5]; 12 h, replicate 1",6% and 13%
same,Population Normal (%),"[5]; 12 h, replicate 1",93% and 86%
same,Population Pyknosed Nuclei (%),"[5]; 12 h, replicate 1",44% and 67% and 25%
same,Population Tubulin-Different-Phenotype (%),"[5]; 12 h, replicate 1",94% and 60%
same,Total Cell Count,"[5]; 12 h, replicate 1",194 and 177 and 149
same,Population Apoptotic (%),"[5]; 12 h, replicate 2",90% and 68%
same,Population Fragmented Nuclei (%),"[5]; 12 h, replicate 2",53% and 29%
same,Population Hoechst High Intensity Objects (%),"[5]; 12 h, replicate 2",16% and 10% and 7%
same,Population Normal (%),"[5]; 12 h, replicate 2",83% and 89% and 92%
same,Population Pyknosed Nuclei (%),"[5]; 12 h, replicate 2",27% and 53% and 22%
same,Population Tubulin-Different-Phenotype (%),"[5]; 12 h, replicate 2",55% and 100% and 43%
same,Total Cell Count,"[5]; 12 h, replicate 2",154 and 71 and 158
same,Population Apoptotic (%),"[5]; 24 h, replicate 1",98% and 82%
same,Population Fragmented Nuclei (%),"[5]; 24 h, replicate 1",23% and 31% and 11%
same,Population Hoechst High Intensity Objects (%),"[5]; 24 h, replicate 1",14% and 15%
same,Population Mitochondria Different-Phenotype (%),"[5]; 24 h, replicate 1",100% and 88% and 63%
same,Population Normal (%),"[5]; 24 h, replicate 1",85% and 84%
same,Population Pyknosed Nuclei (%),"[5]; 24 h, replicate 1",75% and 54% and 32%
same,Population Tubulin-Different-Phenotype (%),"[5]; 24 h, replicate 1",100% and 88% and 69%
same,Total Cell Count,"[5]; 24 h, replicate 1",179 and 191 and 200
same,Population Apoptotic (%),"[5]; 24 h, replicate 2",100% and 96% and 88%
same,Population Membrane Permeable-Phenotype (%),"[5]; 24 h, replicate 2",50% and 81% and 33%
same,Population Mitochondria Different-Phenotype (%),"[5]; 24 h, replicate 2",20% and 57%
same,Population Mitotic Cells (%),"[5]; 24 h, replicate 2",0% and 3% and 11%
same,Population Normal (%),"[5]; 24 h, replicate 2",83% and 67% and 90%
same,Population Tubulin-Different-Phenotype (%),"[5]; 24 h, replicate 2",40% and 61%
same,Total Cell Count,"[5]; 24 h, replicate 2",154 and 69 and 193
same,Population Apoptotic (%),"[5]; 48 h, replicate 1",100%
same,Population Fragmented Nuclei (%),"[5]; 48 h, replicate 1",28%
same,Population Healthy Nuclei (%),"[5]; 48 h, replicate 1",1%
same,Population Hoechst High Intensity Objects (%),"[5]; 48 h, replicate 1",16%
same,Population Membrane Permeable-Phenotype (%),"[5]; 48 h, replicate 1",100%
same,Population Mitochondria Different-Phenotype (%),"[5]; 48 h, replicate 1",100%
same,Population Mitotic Cells (%),"[5]; 48 h, replicate 1",0%
same,Population Normal (%),"[5]; 48 h, replicate 1",83%
same,Population Pyknosed Nuclei (%),"[5]; 48 h, replicate 1",70%
same,Population Tubulin-Different-Phenotype (%),"[5]; 48 h, replicate 1",100%
same,Total Cell Count,"[5]; 48 h, replicate 1",162
same,Population Fragmented Nuclei (%),"[5]; 48 h, replicate 2",19%
same,Population Healthy Nuclei (%),"[5]; 48 h, replicate 2",33%
same,Population Hoechst High Intensity Objects (%),"[5]; 48 h, replicate 2",37%
same,Population Membrane Permeable-Phenotype (%),"[5]; 48 h, replicate 2",92%
same,Population Mitochondria Different-Phenotype (%),"[5]; 48 h, replicate 2",92%
same,Population Normal (%),"[5]; 48 h, replicate 2",62%
same,Population Pyknosed Nuclei (%),"[5]; 48 h, replicate 2",47%
same,Population Tubulin-Different-Phenotype (%),"[5]; 48 h, replicate 2",92%
same,Total Cell Count,"[5]; 48 h, replicate 2",70
same,Growth Rate,[6]; [7],0
same,Growth Rate,[6]; [8],0
same,Growth Rate,[6]; [9],0
same,Growth Rate,[6]; [10],0

# From ChEMBL document CHEMBL4689842, “EUbOPEN Chemogenomics Library wave 1” (2021)
